From PubChem
Rows were chosen to be rich in hits. Some 2% of all compounds tested hit in one or more screens of this group.
FLuc inh counter = counter-screen for luciferase assay inhibitors: firefly luciferase inhibition. P08659. ATPLite firefly luciferase biochemical luminescence, 10 min. inhibition, % at 10 µM. hit rate 1.5% among 200,000;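 active = inhibition above about 50% when tested at 10 µM, limit read from the data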
Target sequence (P08659 whole entry, looked up): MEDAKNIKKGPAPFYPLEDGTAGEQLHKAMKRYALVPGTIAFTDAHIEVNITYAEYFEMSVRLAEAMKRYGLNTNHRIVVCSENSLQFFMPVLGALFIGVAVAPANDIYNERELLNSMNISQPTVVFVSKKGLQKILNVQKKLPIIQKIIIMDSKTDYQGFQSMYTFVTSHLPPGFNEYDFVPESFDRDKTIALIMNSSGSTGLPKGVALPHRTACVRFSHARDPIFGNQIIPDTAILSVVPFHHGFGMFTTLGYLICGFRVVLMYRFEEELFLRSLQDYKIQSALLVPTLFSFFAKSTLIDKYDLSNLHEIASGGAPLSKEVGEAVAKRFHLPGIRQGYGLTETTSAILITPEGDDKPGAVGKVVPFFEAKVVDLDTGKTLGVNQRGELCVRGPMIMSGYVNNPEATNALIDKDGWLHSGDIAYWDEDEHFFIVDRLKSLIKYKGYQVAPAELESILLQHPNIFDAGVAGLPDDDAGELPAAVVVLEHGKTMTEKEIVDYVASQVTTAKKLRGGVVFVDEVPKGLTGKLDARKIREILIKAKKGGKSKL
HSP90 refold inh = HSP90 refolding inhibition in rabbit reticulocyte lysate; inhibition, % at 5.6 µM; hit rate 0.91% among 290,000; luciferase refolding luminescence, 3 h;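 active = inhibition above the screen-wide mean plus 3 SD, computed separately per campaign, cut at about 16% in these data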;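 also: 0% = DMSO wells and 100% = 60 µM geldanamycin wells; inhibitors lower the luminescence because luciferase stays unfolded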
FLuc act counter = firefly luciferase counter-screen for stimulation assays. ATPlite luciferase biochemical, luminescence, 10 min; 0 = ATP-free wells, 1 = DMSO control. activation factor at 10 µM. 200,000 tested, under 10 active;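 active = luciferase activation factor, scaled between plate controls, of at least 2 with compound at 10 µM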
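Assay system: Luciferase/luciferin detection reagent, cell-free biochemical luciferase assay / Read-out: luciferase activation / Benchmarks: No-ATP low control, compound-free enzyme-plus-ATP high control / Medium: PBS buffer for ATP / Detection: luminescence measurement of luciferase light output / Schedule: 10 min at ambient temperature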
TRAIL sens C8 = sensitizes caspase-8 expressing cells to TRAIL; NB7+C8 cells + TRAIL, ATPlite viability luminescence; inhibition (viability loss, TRAIL sensitization), % at 10 µM; hit rate 1% among 360,000; AID 624354;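 active = compounds causing at least 50% loss of cell viability in the single-dose screen, relative to plate controls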
PPC-1+TRAIL kill = PPC-1 cancer cell killing with TRAIL present; PPC-1 cells + TRAIL, ATPLite viability luminescence; cell killing (% activity), % at 4 µM or 5 µM; AID 1443; hit rate 0.41% among 220,000;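 active = cell killing above 50% in the first pass at 4 µM, then a duplicate retest at 5 µM averaging 50% or more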;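 also: plate controls were cells with TRAIL plus DMSO for no effect and medium-only wells lacking cells for full effect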
HSP90 confirm = HSP90 inhibition, confirmation assay | rabbit reticulocyte lysate, luciferase refolding luminescence, 3 h | inhibition, % at 5.9 µM | hit rate 64% among 2,300 | shares compounds with HSP90 refold inh | AID 1846; in the data active = inhibition above about 18%;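 also: 0% = vehicle wells and 100% = reference inhibitor wells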
luciferase ctr = counter-screen for HSP90 inhibitors: inhibitors of firefly luciferase; shares compounds with HSP90 refold inh; purified native firefly luciferase, luminescence; hit rate 48% among 2,300; inhibition, % at 5.9 µM; AID 1847;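 active = inhibition above the mean inhibition of all tested sample wells plus 3 SD, cut at about 10% in these data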;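 also: 0% = DMSO with luciferase and 100% = wells lacking luciferase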
Starred values were filed as active, the others as inactive.

COc1ccccc1C(=O)N1CCCC(C)(C(=O)NS(=O)(=O)C2CC2)C1 (centres undefined) was read as TRAIL sens C8 0.
`CCn1cnc2cc(NCc3nc4ccccc4n3Cc3ccccc3)ccc21` gave FLuc inh counter 31, HSP90 refold inh 48*, FLuc act counter 0.7, TRAIL sens C8 12, PPC-1+TRAIL kill 6, HSP90 confirm 47* and luciferase ctr 40*.
For Cc1cc(-c2csc(NC(=O)c3cc4ccccc4o3)n2)c(C)n1C the results were FLuc inh counter 7, HSP90 refold inh 41*, FLuc act counter 0.9, TRAIL sens C8 -2, PPC-1+TRAIL kill 3, HSP90 confirm 34* and luciferase ctr -14.
COc1ccc(-n2nnnc2C2(C)CCC(=O)N2Cc2ccccc2)cc1 (centres undefined) was read as TRAIL sens C8 1.
Screening COc1ccc(N2CCN(C(=O)c3ccc4nc(N5CCCCC5)sc4c3)CC2)cc1 returned FLuc inh counter -4, HSP90 refold inh 19*, FLuc act counter 1, TRAIL sens C8 13, PPC-1+TRAIL kill 4, HSP90 confirm 29* and luciferase ctr -8.
For O=C(O)c1cccc(N/N=C/c2ccc(-c3ccccc3)cc2)c1 the results were FLuc inh counter 50, HSP90 refold inh 28*, FLuc act counter 0.5, TRAIL sens C8 20, PPC-1+TRAIL kill 23, HSP90 confirm 54* and luciferase ctr 67*.
CC1Cc2ccccc2N1C(=O)Cn1cc(C(F)(F)F)ccc1=O (centres undefined) was read as TRAIL sens C8 -14.
For COc1cc2ccc(C(=O)O)cc2cc1OC the results were TRAIL sens C8 -10.
For COc1cc(C(=O)Nc2ccc3c(c2)OCCO3)ccc1OC(C)C the results were FLuc inh counter 41, HSP90 refold inh -3, FLuc act counter 0.6, TRAIL sens C8 16 and PPC-1+TRAIL kill 29.
For O=C(NCCc1ccccc1F)c1ccc2c(c1)OCCO2 the results were HSP90 refold inh 95*, TRAIL sens C8 92*, HSP90 confirm 98* and luciferase ctr 92*.
Cn1cc([N+](=O)[O-])c(C(=O)Nc2ccc(C(=O)N3CCCCC3)cc2)n1 was read as FLuc inh counter -3, HSP90 refold inh 4, FLuc act counter 1, TRAIL sens C8 14 and PPC-1+TRAIL kill -1.
N#Cc1ccccc1OCCCN1CCC(C(O)(c2ccccc2)c2ccccc2)CC1 was read as TRAIL sens C8 -6.
CC(C)OP(=O)(c1ccc(N(C)C)cc1)C(O)c1ccc(N(C)C)cc1 (centres undefined) was read as HSP90 refold inh 30*, TRAIL sens C8 -18, HSP90 confirm -5 and luciferase ctr -7.
For O=C(OCC(=O)N1CCCCCC1)c1cc(S(=O)(=O)N2CCOCC2)ccc1F the results were TRAIL sens C8 -4.
`Nc1c(C(=O)OCC2CCCO2)c2nc3ccccc3nc2n1C1CCCC1` (centres undefined) gave FLuc inh counter -6, HSP90 refold inh 17*, FLuc act counter 1.1, TRAIL sens C8 9, PPC-1+TRAIL kill 8, HSP90 confirm -2 and luciferase ctr -8.
CCOC(=O)/C=C(\C)Sc1cc(=O)oc2ccccc12 was read as FLuc inh counter -5, HSP90 refold inh 1, FLuc act counter 1, TRAIL sens C8 -6 and PPC-1+TRAIL kill 4.
CCOC(=O)c1csc(NC(=O)c2ccc(OCC)cc2)n1 was read as FLuc inh counter 13, HSP90 refold inh 42*, FLuc act counter 0.9, TRAIL sens C8 20, PPC-1+TRAIL kill 5, HSP90 confirm 75* and luciferase ctr -14.
`CCOC(=O)c1sc(NC(=O)CSc2nc3c(cc2C#N)CCCCC3)c(C#N)c1C` gave FLuc inh counter -2, HSP90 refold inh -1, FLuc act counter 1, TRAIL sens C8 24 and PPC-1+TRAIL kill 14.
`COc1ccc(NC2=C(C(C)=O)C(c3ccc(OC)cc3)C(C(C)=O)C(C)(O)C2)cc1` (centres undefined) gave FLuc inh counter -6, HSP90 refold inh 31*, FLuc act counter 1.1, TRAIL sens C8 -20, PPC-1+TRAIL kill -1, HSP90 confirm 4 and luciferase ctr 1.
For COC(=O)C1=C(C)N(Cc2ccccc2)C(=NCc2ccc(OC)cc2)N[C@H]1c1cccc(F)c1 the results were HSP90 refold inh 0 and TRAIL sens C8 16.
Screening O=C(CSc1nnc(-c2ccccc2)n1-c1ccccc1)NCc1ccco1 returned FLuc inh counter -3, HSP90 refold inh 3, FLuc act counter 1, TRAIL sens C8 -10 and PPC-1+TRAIL kill 19.
For N#Cc1ccc(NC(=O)COC(=O)C2CCC2)cc1 the results were TRAIL sens C8 5.
`C=CCn1c(SCC(=O)NCCOC)nnc1-c1cc2c(s1)CCC(CC)C2` (centres undefined) gave FLuc inh counter 30, HSP90 refold inh 52*, FLuc act counter 0.7, TRAIL sens C8 13, PPC-1+TRAIL kill 14, HSP90 confirm 2 and luciferase ctr -12.
For CCOc1ccc(NC(=O)c2[nH]c(C)c(C(C)=O)c2C)cc1 the results were HSP90 refold inh 19*, TRAIL sens C8 7, HSP90 confirm 12 and luciferase ctr -2.
`Cc1ccc2c(c1)C(=O)C(=O)N2CCOc1ccccc1` gave FLuc inh counter 8, HSP90 refold inh 21*, FLuc act counter 0.9, TRAIL sens C8 10, PPC-1+TRAIL kill 10, HSP90 confirm 3 and luciferase ctr -26.
O=C(OCc1cn([C@@H]2C[C@H](c3ccc(Cl)cc3)N(C(=O)C3CCCCC3)C[C@H]2O)nn1)c1ccccc1 was read as TRAIL sens C8 35.
`CCOC(=O)NC1Cc2ccccc2C1Sc1ccccn1` (centres undefined) gave HSP90 refold inh 44*, TRAIL sens C8 9, HSP90 confirm -6 and luciferase ctr -13.
`CCCc1cc(=O)[nH]c2nnc(SCC(=O)NC3CCCCC3)n12` gave TRAIL sens C8 -6.
Screening Cc1c(C(=O)O)cccc1-c1ccc(/C=N/n2cnnc2)o1 returned HSP90 refold inh 18*, TRAIL sens C8 -1, HSP90 confirm 20* and luciferase ctr 8.
Screening COc1ccc(-c2csc(C)n2)cc1OC returned FLuc inh counter -3, HSP90 refold inh 2, FLuc act counter 1, TRAIL sens C8 -34 and PPC-1+TRAIL kill 9.
`COc1cc(NC(=O)C2(C)CCCN(C(C)C)C2)cc(OC)c1OC` (centres undefined) gave TRAIL sens C8 21.
